# “Also recorded” adds a separate entry of the source.
# What was measured:
# Ba/F3 Bcr-Abl^WT = assay: Antiproliferation cell assay; assay type: cell-based; conditions: Mus musculus, BaF3, 72 h, read-out: Cellular inhibition IC50 Ba/F3 Bcr-Abl^WT
# Ba/F3 Bcr-Abl^T315I = assay: Antiproliferation cell assay; assay type: cell-based; conditions: Mus musculus, BaF3, 72 h, read-out: Cellular inhibition IC50 Ba/F3 Bcr-Abl^T315I
# Bcr-Abl^WT = Bcr-Abl^WT (Homo sapiens, UniProt P00519+P11274); assay: Western blot degradation study in K562 cells; assay type: cell-based
# [1] = system: Ba/F3 Bcr-Abl^T315I xenograft; assay: In vivo antitumor efficacy, Ba/F3 Bcr-Abl^T315I xenograft model; set-up: species or system CB17-SCID mice
# Procedure, shortened: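 Ba/F3 Bcr-AblT315I cells in normal saline were implanted s.c. in the right flank of CB17-SCID mice (2 × 10^6 cells/0.1 mL). Mice were randomised at mean tumour volume 100–200 mm3 and dosed i.p. every two days at 10 or 20 mg/kg. Vehicle was 5% DMSO + 10% solutol + 85% saline. Body weight and tumour volume (L × W²/2) were recorded every two days. Terminal tumours were formalin-fixed, paraffin-sectioned and TUNEL-stained.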
# K562 = assay: Antiproliferation cell assay; assay type: cell-based, human; conditions: Homo sapiens, K562, 72 h, read-out: Cellular inhibition IC50 K562
# Procedure, shortened: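 K562 (ATCC) cells were grown in RPMI-1640 with 10% FBS, penicillin, streptomycin and 2 mmol/L glutamine at 37 °C in humidified CO2. Log-phase cells were seeded at ~3000/well, rested overnight, then exposed to test compound or vehicle for 72 h (10 mmol/L DMSO stocks). CCK-8 was read as OD450−OD650, with viability normalised to no-cell blank and vehicle wells. IC50 came from concentration–response curve fitting, mean ± SD.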
# [2] = Pharmacokinetics in mice, single i.p. injection; assay type: in vivo, ICR mice; conditions: 20 mg/kg
# Bcr-Abl^T315I = Bcr-Abl^T315I (Homo sapiens, UniProt P00519+P11274, T315I); assay: Western blot degradation study in Ba/F3 cells expressed Bcr-Abl^T315I; assay type: cell-based; conditions: for DR against Ba/F3 Bcr-Abl^T315I (%) 100 nmol/L / DR against Ba/F3 Bcr-Abl^T315I (%) 300 nmol/L: 24 h treatment, Western blot
# [3] = target: Bcr-Abl^T315I / CRBN E3 ligase (UniProt P00519+P11274+Q8C7D2, T315I); assay: Co-immunoprecipitation in Ba/F3 Bcr-Abl^T315I cells; assay type: cell-based; conditions: 24 h treatment
# Procedure, shortened: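 After 24 h exposure to a range of test compound concentrations, cells were lysed on ice in RIPA with protease and phosphatase inhibitors. Protein was BCA-quantified and equalised; ~4/5 of each lysate went to IP and the rest served as input. Anti-c-Abl antibody was added overnight at 4 °C, then protein A+G agarose for 2 h at 4 °C. Beads were washed five times in RIPA without inhibitors, and complexes were immunoblotted for CRBN.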
IC50 (Ba/F3 Bcr-Abl^WT) [µM],IC50 (Ba/F3 Bcr-Abl^T315I) [µM],IC50 (K562) [µM],DR against Ba/F3 Bcr-Abl^T315I (%) 100 nmol/L (Bcr-Abl^T315I; 100 nmol/L) [%],DR against Ba/F3 Bcr-Abl^T315I (%) 300 nmol/L (Bcr-Abl^T315I) [%],degradation on K562 cells expressing Bcr-Abl (Bcr-Abl^WT; 24 h treatment (data not shown)),degradation potency relative to GZD824 (Bcr-Abl^T315I; DR at 300 nmol/L) [fold],Compound,"treatment time after which Bcr-Abl^WT was substantially reduced in K562 cells (Bcr-Abl^WT; 100 nmol/L, time-course) [h]","tumor growth inhibition (TGI) ([1]; 20 mg/kg, i.p., q2d, 10 consecutive days) [%]","body weight loss relative to the vehicle matched controls ([1]; 20 mg/kg, i.p., q2d, during the treatment) [%]",mortality ([1]; during the treatment),"tumor growth (in words) ([1]; i.p., once every two days)","apoptosis in xenograft tumor (TUNEL) ([1]; mouse, in vivo)",plasma concentration over time [2],"treatment time after which Bcr-Abl^T315I protein level was substantially reduced (Bcr-Abl^T315I; 100 nmol/L, time-course) [h]","Bcr-Abl^T315I degradation after preincubation with proteasome inhibitor MG132 (Bcr-Abl^T315I; 20 μmol/L MG132, then 7o 24 h at 100 and 300 nmol/L)","treatment time of maximum degradation (Bcr-Abl^T315I; Ba/F3 Bcr-Abl^T315I, time-course) [h]",mechanism of Bcr-Abl^T315I degradation (Co-IP) [3]
0.01 ± 0.0021,0.0832 ± 0.0278,0.0079 ± 0.0052,−15.35,39.01,does not exhibit obvious degradation,2,"Cc1ccc(C(=O)Nc2ccc(CN3CCN(CCOCCOCCC(=O)Nc4cccc5c4C(=O)N(C4CCC(=O)NC4=O)C5=O)CC3)c(C(F)(F)F)c2)cc1C#Cc1cnc2[nH]ncc2c1 (stereo not shown) [compound 7a, 3-((1H-Pyrazolo[3,4-b]pyridin-5-yl)ethynyl)-N-(4-((4-(2-(2-(3-((2-(2,6-dioxopiperidin-3-yl)-1,3-dioxoisoindolin-4-yl)amino)-3-oxopropoxy)ethoxy)ethyl)piperazin-1-yl)methyl)-3-(trifluoromethyl)phenyl)-4-methylbenzamide]",–,–,–,–,–,–,–,–,–,–,–
0.0042 ± 0.0003,0.0334 ± 0.0016,0.0021 ± 0.0001,21.64,30.39,–,–,"Cc1ccc(C(=O)Nc2ccc(CN3CCN(CCCCCC(=O)Nc4cccc5c4C(=O)N(C4CCC(=O)NC4=O)C5=O)CC3)c(C(F)(F)F)c2)cc1C#Cc1cnc2[nH]ncc2c1 (stereo not shown) [7n, 3-((1H-Pyrazolo[3,4-b]pyridin-5-yl)ethynyl)-N-(4-((4-(6-((2-(2,6-dioxopiperidin-3-yl)-1,3-dioxoisoindolin-4-yl)amino)-6-oxohexyl)piperazin-1-yl)methyl)-3-(trifluoromethyl)phenyl)-4-methylbenzamide]",–,–,–,–,–,–,–,–,–,–,–
0.0361 ± 0.0009,0.0701 ± 0.0343,0.0464 ± 0.0212,5.33,14.25,–,–,"Cc1ccc(C(=O)Nc2ccc(CN3CCN(CCCCCCCCCCC(=O)Nc4cccc5c4C(=O)N(C4CCC(=O)NC4=O)C5=O)CC3)c(C(F)(F)F)c2)cc1C#Cc1cnc2[nH]ncc2c1 (stereo not shown) [7q, 3-((1H-Pyrazolo[3,4-b]pyridin-5-yl)ethynyl)-N-(4-((4-(11-((2-(2,6-dioxopiperidin-3-yl)-1,3-dioxoisoindolin-4-yl)amino)-11-oxoundecyl)piperazin-1-yl)methyl)-3-(trifluoromethyl)phenyl)-4-methylbenzamide]",–,–,–,–,–,–,–,–,–,–,–

# The next lines start with the compound.
Compound,IC50 (Ba/F3 Bcr-Abl^WT) [µM],IC50 (Ba/F3 Bcr-Abl^T315I) [µM],IC50 (K562) [µM],DR against Ba/F3 Bcr-Abl^T315I (%) 100 nmol/L (Bcr-Abl^T315I; 100 nmol/L) [%],DR against Ba/F3 Bcr-Abl^T315I (%) 300 nmol/L (Bcr-Abl^T315I) [%],degradation on K562 cells expressing Bcr-Abl (Bcr-Abl^WT; 24 h treatment (data not shown)),degradation potency relative to GZD824 (Bcr-Abl^T315I; DR at 300 nmol/L) [fold],"treatment time after which Bcr-Abl^WT was substantially reduced in K562 cells (Bcr-Abl^WT; 100 nmol/L, time-course) [h]","tumor growth inhibition (TGI) ([1]; 20 mg/kg, i.p., q2d, 10 consecutive days) [%]","body weight loss relative to the vehicle matched controls ([1]; 20 mg/kg, i.p., q2d, during the treatment) [%]",mortality ([1]; during the treatment),"tumor growth (in words) ([1]; i.p., once every two days)","apoptosis in xenograft tumor (TUNEL) ([1]; mouse, in vivo)",plasma concentration over time [2],"treatment time after which Bcr-Abl^T315I protein level was substantially reduced (Bcr-Abl^T315I; 100 nmol/L, time-course) [h]","Bcr-Abl^T315I degradation after preincubation with proteasome inhibitor MG132 (Bcr-Abl^T315I; 20 μmol/L MG132, then 7o 24 h at 100 and 300 nmol/L)","treatment time of maximum degradation (Bcr-Abl^T315I; Ba/F3 Bcr-Abl^T315I, time-course) [h]",mechanism of Bcr-Abl^T315I degradation (Co-IP) [3]
"Cc1ccc(C(=O)Nc2ccc(CN3CCN(CCCCCCC(=O)Nc4cccc5c4C(=O)N(C4CCC(=O)NC4=O)C5=O)CC3)c(C(F)(F)F)c2)cc1C#Cc1cnc2[nH]ncc2c1 (stereo not shown) [compound 7o, 3-((1H-Pyrazolo[3,4-b]pyridin-5-yl)ethynyl)-N-(4-((4-(7-((2-(2,6-dioxopiperidin-3-yl)-1,3-dioxoisoindolin-4-yl)amino)-7-oxoheptyl)piperazin-1-yl)methyl)-3-(trifluoromethyl)phenyl)-4-methylbenzamide]",0.0042 ± 0.0002,0.0268 ± 0.0097,0.0077 ± 0.0018,69.89,94.23,–,–,36,90.8,< 5,no mortality,substantial tumor regression; also recorded: suppresses the growth,induced apoptosis,high plasma concentrations maintained over 48 h,6,successfully rescue,24,mediated by CRBN E3 ubiquitin pathway
"Cc1ccc(C(=O)Nc2ccc(CN3CCN(CCOCCOCCC(=O)Nc4cccc5c4CN(C4CCC(=O)NC4=O)C5=O)CC3)c(C(F)(F)F)c2)cc1C#Cc1cnc2[nH]ncc2c1 (stereo not shown) [7b, 3-((1H-Pyrazolo[3,4-b]pyridin-5-yl)ethynyl)-N-(4-((4-(2-(2-(3-((2-(2,6-dioxopiperidin-3-yl)-1-oxoisoindolin-4-yl)amino)-3-oxopropoxy)ethoxy)ethyl)piperazin-1-yl)methyl)-3-(trifluoromethyl)phenyl)-4-methylbenzamide]",0.0653 ± 0.0302,0.287 ± 0.023,0.004 ± 0.0006,−9.18,−4.21,–,–,–,–,–,–,–,–,–,–,–,–,–
"Cc1ccc(C(=O)Nc2ccc(CN3CCN(CCOCCOCCOCCOCCOCCOCCC(=O)Nc4cccc5c4C(=O)N(C4CCC(=O)NC4=O)C5=O)CC3)c(C(F)(F)F)c2)cc1C#Cc1cnc2[nH]ncc2c1 (stereo not shown) [7k, 1-(4-(4-(3-((1H-Pyrazolo[3,4-b]pyridin-5-yl)ethynyl)-4-methylbenzamido)-2-(trifluoromethyl)benzyl)piperazin-1-yl)-N-(2-(2,6-dioxopiperidin-3-yl)-1,3-dioxoisoindolin-4-yl)-3,6,9,12,15,18-hexaoxahenicosan-21-amide]",0.107 ± 0.0249,0.306 ± 0.0693,0.0105 ± 0.0005,19.38,25.53,–,–,–,–,–,–,–,–,–,–,–,–,–
